Results from different studies.
Protocols differ between the studies behind these lines.
ESR2: Estrogen receptor beta (ESR2, Homo sapiens, UniProt Q92731)
Dhodh: Dihydroorotate dehydrogenase (quinone), mitochondrial (Dhodh, Mus musculus, UniProt O35435)
EPHX2: Bifunctional epoxide hydrolase 2 (EPHX2, Homo sapiens, UniProt P34913)

O=C1CC[C@H](N2Cc3cc(N4CCN(CC5CCN(c6ccc([C@@H]7c8ccc(O)cc8CC[C@@H]7c7ccccc7)cc6)CC5)CC4)ccc3C2=O)C(=O)N1 — IC50 (ESR2; ligand displacement, radioligand): 0.005 µM
Cn1nc2c(=O)n(C3CC3)ncc2c1[C@](O)(c1cnc(C(F)(F)F)c(Cl)c1)C(F)(F)F — IC50 (Dhodh; enzyme activity, inhibitor, absorbance): > 30 µM
C[C@@H]1O[C@@H](O[C@@H]2[C@@H](O)[C@H](OCCc3ccc(O)c(O)c3)O[C@H](CO)[C@H]2OC(=O)/C=C/c2ccc(O)c(O)c2)[C@H](O)[C@H](O)[C@H]1O — IC50 (Aldo-keto reductase family 1 member B1 (AKR1B1, Homo sapiens, UniProt P15121); enzyme activity, inhibitor): 1.17 µM
O=C(Nc1ccc(-c2ccc3ncccc3c2)cc1)C1CCN(S(=O)(=O)c2ccccc2Cl)CC1 — IC50 (EPHX2; enzyme activity, inhibitor, fluorescence): 0.0054 µM
Oc1ccc2c3c(cnc2c1)-c1ccc(C(F)(F)F)cc1O[C@@H]3c1ccc(OCCN2CC(CF)C2)cc1 — Ki (ESR2; ligand displacement, radioligand): 0.00011 µM
C[C@H]1CCC[C@@]2(C)CCCC[C@]12O — EC50 (OR11A1 (Homo sapiens, UniProt Q9GZK7); cAMP, agonist, luciferase): 28 µM
O=c1c(O)c(-c2ccc(O)c(O)c2)oc2cc(O)ccc12 — IC50 (Dual specificity mitogen-activated protein kinase kinase 4 (MAP2K4, Homo sapiens, UniProt P45985); enzyme activity, inhibitor, ADP detection): 2.9 µM
C=CCN=C=S — IC50 (EPHX2; enzyme activity, inhibitor, fluorescence): 11.6 µM
N[C@@H](Cc1ccccc1)C(=O)O — IC50 (Intestinal-type alkaline phosphatase (ALPI, Bos taurus, UniProt P19111); enzyme activity, inhibitor): 78.4 µM
O=C(Nc1ccc(-c2cccc3ncccc23)cc1)C1CCN(S(=O)(=O)c2ccccc2Cl)CC1 — IC50 (EPHX2; enzyme activity, inhibitor, fluorescence): 0.0017 µM
CC[C@@](N)(c1cnc(C(F)(F)F)c(Cl)c1)c1c2ncn(C3CC3)c(=O)c2nn1C — IC50 (Dhodh; enzyme activity, inhibitor, absorbance): 6.7 µM
C[S+]([O-])CCCCN=C=S (stereo not drawn) — IC50 (EPHX2; enzyme activity, inhibitor, fluorescence): 3.65 µM
